Screening results from PubChem BioAssay.
Rows were chosen to be rich in hits. Some 1.5% of all compounds tested hit in one or more screens of this group.
S100A4 MyoIIA: inhibitors of human S100A4 binding to myosin IIA peptide; actives 0.14% (n = 360,000); S100A4/TAMRA-MyoIIA peptide fluorescence polarization; P26447; inhibition, % at 10.7 µM;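 active means mean inhibition of at least 70% across replicates, with every replicate also reaching that level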
Target sequence (P26447 whole entry, looked up): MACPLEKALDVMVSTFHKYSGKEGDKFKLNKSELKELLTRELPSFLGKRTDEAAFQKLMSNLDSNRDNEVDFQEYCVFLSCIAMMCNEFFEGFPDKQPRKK
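Material: S100A4 monomer protein | Medium: HEPES pH 7.2 with CaCl2, KCl, NaCl, DTT, Triton | Reagent: Labelled myosin peptide probe, 5 nM | Doses: One dose per compound | Times: 5 min incubation before reading | Benchmarks: Neutral control DMSO, positive control TFP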
SIRT5 inh: blocks human SIRT5 desuccinylation of peptide | Q9NXA8 | Purified SirT5, succinyl-peptide AMC, trypsin-coupled fluorescence | inhibition, % at 15 µM | actives 1.1% (n = 330,000); in the data active means inhibition above about 15%
Target sequence (Q9NXA8 whole entry, looked up): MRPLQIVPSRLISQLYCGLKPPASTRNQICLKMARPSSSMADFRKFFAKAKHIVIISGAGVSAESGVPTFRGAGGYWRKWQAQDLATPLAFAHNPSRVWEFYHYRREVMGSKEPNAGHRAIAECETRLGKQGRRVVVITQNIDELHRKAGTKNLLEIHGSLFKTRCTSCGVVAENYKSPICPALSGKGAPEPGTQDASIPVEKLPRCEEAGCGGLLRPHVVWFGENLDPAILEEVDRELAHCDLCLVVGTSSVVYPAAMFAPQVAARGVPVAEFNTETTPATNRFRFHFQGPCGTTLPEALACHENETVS
CRFBP-R2 block: CRF-BP/CRF-R2 complex antagonism | HEK293 CRF-R2/CRF-BP, CRF-induced calcium fluorescence | actives 0.59% (n = 350,000) | inhibition, % at 11.8 µM;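 active means inhibition of the ligand-induced calcium signal above about 50% at the single tested concentration, limit read from the data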
PKA-R1A activ: activates the PKA-R1A holoenzyme complex; P00514+P68181; PKA-R1A dissociation, Cy5-IP20 fluorescence polarization; scaled: DMSO 0%, 113 µM cGMP 100%; activation, % at 11.4 µM; actives 0.083% (n = 340,000); AID 504707;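 active means percent activation above the mean of all tested compounds plus 3 SD, cut at about 19% in these data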;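 further: higher means more PKAc released from R1A so a rise in polarization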
PKA-R2B act: activators of human PKA-R2B complex; P22694+P31323; PKA-R2B holoenzyme dissociation, Cy5-IP20 fluorescence polarization; R2B truncated from residue 108, S112A mutant; 0% DMSO only, 100% 113 µM cGMP; activation, % at 11.4 µM; AID 504700; actives 0.079% (n = 340,000);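 active means activation above a cutoff set at the mean over all compounds plus 3 SD, cut at about 18% in these data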;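 further: higher means more holoenzyme dissociation and a rise in polarization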
A number is an active result; - = inactive; ? = inconclusive; . = not tested or not shown; ! = not confirmed by another sample.

SMILES	S100A4 MyoIIA	SIRT5 inh	CRFBP-R2 block	PKA-R1A activ	PKA-R2B act
COCC(=O)N1[C@H](C#N)[C@H](c2ccccc2-c2cccc(C)c2)[C@H]1CO	-	-	.	.	.
C[C@H](CO)N1C[C@H](C)[C@@H](CN(C)S(=O)(=O)c2cccs2)OCCCC[C@H](C)Oc2ccc(NS(C)(=O)=O)cc2C1=O	106	-	.	.	.
COC(=O)[C@@]1(Cc2ccc(F)cc2)[C@H]2c3cc(C(=O)N4CCCC4)n(Cc4cc(F)cc5c4OCOC5)c3C[C@H]2CN1C(=O)c1ccccc1	-	22	.	.	.
O=C(C[C@@H]1CC[C@H]2[C@@H](COC[C@@H](O)CN2Cc2ccncc2)O1)NCc1ccncc1	-	19	.	.	.
CC[N+]1=C(C)C(C)(C)c2cc(C)ccc21	182	-	-	-	-
COc1ccc(C2CC(c3ccccc3)Nc3nc(N)nn32)cc1 (stereo not drawn)	.	.	-	-	-
C/C=C/c1cnc2c(c1)C(=O)N([C@@H](C)CO)C[C@@H](C)[C@@H](CN(C)C(=O)NC1CCCCC1)O2	-	28	.	.	.
CC(C)Cc1csc(NC(=O)c2ccc(Cl)cc2)c1C(=O)O	.	.	95	-	-
Cc1cccc(C(=O)O/N=C(\c2ccccc2)c2cccnc2)c1	-	-	-	-	-
Cc1c(C(=O)N2CCOCC2)c(S(=O)(=O)Nc2ccccc2)c(C)n1C	-	19	-	-	-
CCCN(C)C[C@H]1Oc2cc(-c3ccncc3)ccc2S(=O)(=O)N([C@H](C)CO)C[C@H]1C	-	17	.	.	.
O=C(C[C@H]1CC[C@@H](NC(=O)c2ccncc2)[C@H](CO)O1)Nc1ccc(-c2ccccc2)cc1	-	-	.	.	.
CCCC(=O)N1CCC2(CC1)CN(Cc1ccc(Cl)cc1)[C@H](CO)c1[nH]c3cc(OC)ccc3c12	-	-	.	.	.
CC1CCCN(CCCN2C(=O)C3C(C(=O)Nc4ccc(Cl)cc4)C4C=CC3(O4)C2C(=O)NC2CCCCC2)C1 (stereo not drawn)	-	-	-	-	-
CCNC(=O)CSc1nnc(-c2cccs2)o1	-	17.8	-	-	-
C[C@H](CO)N1C[C@H](C)[C@H](CN(C)CC2CCCCC2)Oc2ccc(NC(=O)c3ccncc3)cc2C1=O	-	.	.	.	.
C[C@H](CO)N1C[C@H](C)[C@@H](CN(C)C(=O)Nc2ccc(F)cc2)Oc2cc(/C=C/c3ccccc3)ccc2S1(=O)=O	-	16.3	.	.	.
Cc1ccc(C(=O)O/N=C(\c2ccccc2)c2cccnc2)cc1	-	33.4	-	-	-
Cc1ccc(CN2CC(=O)N3[C@H]4c5cc(Cl)ccc5OC[C@@H]4[C@H](c4ccccc4)[C@]3(C)C2=O)cc1	-	-	72	-	-
O=C(c1ccccc1F)N1C[C@@H]2O[C@H](CNS(=O)(=O)c3ccccc3)CC[C@@H]21	-	-	.	.	.
COc1cc(CCc2ccccc2)c(C(=O)O)c(O)c1CC=C(C)C	-	.	61.3	-	-
CN(C)C(=O)C[C@@H]1CC[C@@H]2[C@H](COc3ccc(NC(=O)c4ccc(F)c(F)c4)cc3C(=O)N2C)O1	-	16	.	.	.
COc1cc(C(=O)NCCN2CCCC2)cc(OC)c1OC	.	.	-	-	-
C[C@H](CO)N1C[C@H](C)[C@@H](CN(C)S(=O)(=O)c2ccc(F)cc2)Oc2ccc(NC(=O)c3ccncc3)cc2CC1=O	-	-	.	.	.
COc1cccc(NC(=O)N[C@@H]2C=C[C@@H](CC(=O)N3CCOCC3)O[C@@H]2CO)c1	?	-	.	.	.
SMILES	S100A4 MyoIIA	SIRT5 inh	CRFBP-R2 block	PKA-R1A activ	PKA-R2B act
COC(=O)c1ccc(CSc2nc3c(cnn3-c3ccc(F)cc3)c(=O)[nH]2)o1	-	-	52	-	-
COC(=O)c1ccc(CSc2nc3c(cnn3-c3ccc(Cl)cc3)c(=O)[nH]2)o1	.	.	-	-	-
COc1ccc(C(=O)NNC(=S)NC(=O)c2ccc(F)cc2)cc1Br	-	-	-	.	.
C[C@H](CO)N1C[C@H](C)[C@H](CN(C)C(=O)c2ccccc2F)Oc2ncc(-c3ccccc3)cc2C1=O	-	-	.	.	.
COc1ccccc1NC(=O)Nc1ccc2c(c1)OC[C@@H](C)N(Cc1ccccc1Cl)C[C@@H](C)[C@H](OC)CN(C)C2=O	-	-	.	.	.
CN(C)CC(=O)N[C@H]1CC[C@@H](CC(=O)NCc2ccc(Cl)cc2)O[C@H]1CO	-	-	.	.	.
Oc1ccc(N=Nc2ccccc2-c2nn[nH]n2)c(O)c1	-	17	-	-	-
COc1ccc(S(=O)(=O)Nc2ccc3c(c2)C(=O)N([C@@H](C)CO)C[C@@H](C)[C@@H](CN(C)S(=O)(=O)c2ccc(Cl)cc2)OCCCC[C@@H](C)O3)cc1	-	15	.	.	.
COc1ccc(S(=O)(=O)N(C)C[C@@H]2OCCCC[C@@H](C)Oc3ccc(NS(=O)(=O)c4ccc(C)cc4)cc3C(=O)N([C@@H](C)CO)C[C@@H]2C)cc1	-	23	.	.	.
O=C1NC(Cc2ccc(Cl)cc2)COCc2cnnn2CCC1c1ccccc1 (stereo not drawn)	90	-	.	.	.
COc1ccc(S(=O)(=O)Nc2ccc3c(c2)C(=O)N([C@H](C)CO)C[C@@H](C)[C@@H](CN(C)S(=O)(=O)c2ccc(Cl)cc2)OCCCC[C@@H](C)O3)cc1	-	-	.	.	.
O=C(c1ccc(Cl)c(S(=O)(=O)Nc2ccccc2C(=O)N2CCc3ccccc3C2)c1)N1CCc2ccccc2C1	.	.	54	-	-
CS(=O)(=O)Nc1nc2n(n1)C(c1ccccc1)CC(c1ccccc1)N2 (stereo not drawn)	-	-	106	-	-
Cc1ccc(NC(=S)NCc2ccco2)c(C)c1	-	80.2	-	-	-
Cc1ccc(C(=O)NC2CCCCCCC2)c(Cl)c1	-	-	-	-	-
CCCOc1ccc(C(O)C(CN2CCOCC2)c2ccccc2)cc1 (stereo not drawn)	-	-	-	-	-
Cc1ccc(NC(=O)c2ccccc2)s1	.	.	-	-	-
CC(=O)Nc1ccc(/C=N/NC(=O)c2cc(-c3ccco3)nc3ccccc23)cc1	-	-	-	-	-
C[C@H]1CN([C@@H](C)CO)C(=O)c2cc(NC(=O)Nc3ccc(C(F)(F)F)cc3)ccc2O[C@H]1CN(C)S(=O)(=O)c1ccc(Cl)cc1	-	23.2	.	.	.
CC1(C)C2CC=C(/C=N/NC(=O)c3ccccc3O)C1C2 (stereo not drawn)	-	-	58.6	-	-
N#C[C@H]1[C@H](c2ccccc2C2=CCCCC2)[C@H](CO)N1S(=O)(=O)c1cccc(F)c1	-	-	.	.	.
COc1ccccc1NC(=O)N(CCN1CCCC1)Cc1cc2cc(C)ccc2[nH]c1=O	.	.	-	-	-
CN(C)C(=O)[C@H]1[C@H](CO)[C@H]2Cn3c(ccc(C4=CCCC4)c3=O)[C@H]2N1Cc1ccccn1	-	-	.	.	.
